Test results taken from ChEMBL document CHEMBL5661986, “Discovery of the SMYD3 Inhibitor BAY-6035 Using Thermal Shift Assay (TSA)-Based High-Throughput Screening” (SLAS Discov, 2021).
In brackets after ≈: the same amount, converted by molar mass. Activity calls are given as the source filed them. The calls are words filed in the database; no cut-off is given here.

Legend:
[1] = target: T1, Histone-lysine N-methyltransferase SMYD3 (Homo sapiens, UniProt Q9H7B4); experiment: Binding affinity to recombinant human SMYD3 expressed in Escherichia coli assessed as catalytic inhibition using DYDNPIFEKFGKGGTYPRRYHVSYHGK-Biotin as substrate by scintillation proximity assay
T1 sequence (Q9H7B4 whole entry): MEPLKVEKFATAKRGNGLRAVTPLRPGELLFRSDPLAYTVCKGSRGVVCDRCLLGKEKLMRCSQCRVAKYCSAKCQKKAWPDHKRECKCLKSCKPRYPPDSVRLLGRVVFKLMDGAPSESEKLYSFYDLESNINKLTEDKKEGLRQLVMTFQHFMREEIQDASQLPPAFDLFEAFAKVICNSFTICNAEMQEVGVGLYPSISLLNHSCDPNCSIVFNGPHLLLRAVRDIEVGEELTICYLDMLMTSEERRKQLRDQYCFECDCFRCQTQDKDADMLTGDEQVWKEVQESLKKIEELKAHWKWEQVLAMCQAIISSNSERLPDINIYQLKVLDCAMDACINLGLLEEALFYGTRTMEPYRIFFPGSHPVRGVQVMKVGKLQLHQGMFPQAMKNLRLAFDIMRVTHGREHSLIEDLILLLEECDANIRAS

[2] = Lipophilicity, log D of the compound at pH 7.5; format: physicochemical; details: buffer
[3] = Kinetic solubility of the compound at pH 6.5; format: physicochemical; details: buffer, read-out: Kinetic_solubility
[4] = target: T2, Histone-lysine N-methyltransferase SMYD3 (Homo sapiens) (UniProt Q9H7B4); details: dose 120.0 µM
T2 sequence (whole entry): T1 sequence (Q9H7B4 whole entry)

[5] = target: T2, Histone-lysine N-methyltransferase SMYD3 (Homo sapiens); experiment: Binding affinity to recombinant human SMYD3 expressed in Escherichia coli assessed as change in melting temperature at 10 to 200 uM by SYPRO Orange staining based thermal shift assay; details: dose 10-200 µM
Method in brief: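 Full-length untagged SMYD3 (aa 1–428, E. coli, His tag removed by TEV) at 1.5–2.0 µM with 5x SYPRO Orange in 20 mM Tris pH 7.0, 150 mM NaCl, 1.0 mM DTT; compound titration 10–200 µM; 4% DMSO control; melting scanned 25–80 °C at 0.1 °C/s; Tm shift read.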

[6] = target: T3, Histone-lysine N-methyltransferase SMYD1 (Homo sapiens) (UniProt Q8NB12); experiment: Binding affinity to recombinant human SMYD1 expressed in Sf9 insect cells assessed as change in melting temperature at 120 uM by SYPRO Orange staining based thermal shift assay
T3 sequence (whole entry): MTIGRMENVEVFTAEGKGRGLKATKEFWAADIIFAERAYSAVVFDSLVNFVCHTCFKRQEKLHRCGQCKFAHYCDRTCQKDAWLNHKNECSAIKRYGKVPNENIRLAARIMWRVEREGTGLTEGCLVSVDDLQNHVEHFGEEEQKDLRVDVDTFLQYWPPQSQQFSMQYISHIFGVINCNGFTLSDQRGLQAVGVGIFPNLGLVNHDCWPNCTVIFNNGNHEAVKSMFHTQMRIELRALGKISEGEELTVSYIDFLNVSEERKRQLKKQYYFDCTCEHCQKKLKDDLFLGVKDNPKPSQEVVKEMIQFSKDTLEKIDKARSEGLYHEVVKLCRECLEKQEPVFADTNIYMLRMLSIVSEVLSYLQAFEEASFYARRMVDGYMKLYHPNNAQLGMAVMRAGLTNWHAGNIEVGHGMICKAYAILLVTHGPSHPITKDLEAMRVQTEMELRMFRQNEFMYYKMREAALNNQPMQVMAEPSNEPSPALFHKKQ
Method in brief: (§1)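 SMYD1 (aa 2–490) or SMYD2 (aa 2–433), His-tagged from Sf9, Ni-NTA then gel filtration; melt at 1.4 µM protein, 8x SYPRO Orange in 20 mM Tris pH 8.0, 100 mM NaCl, 8.5% glycerol, 1.0 mM DTT; scan 25–80 °C at 0.1 °C/s; 4% DMSO control.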

[7] = target: N-lysine methyltransferase SMYD2 (Homo sapiens) (UniProt Q9NRG4); experiment: Binding affinity to recombinant human SMYD2 expressed in Sf9 insect cells assessed as change in melting temperature at 120 uM by SYPRO Orange staining based thermal shift assay; method in brief: as §1
[8] = Dissociation constant, pKa of compound; format: physicochemical
[9] = system: Histone-lysine N-methyltransferase SMYD3 (Homo sapiens), Q9H7B4 [UNDEFINED MUTATION]; experiment: Inhibition of SMYD3 catalytic inactive mutant co-expressed with HA-tagged MAP3K2 transfected in human HeLa cells assessed as reduction of MAP3K2-K260me3 level upto 10 uM incubated for 20 hrs by Western blotting analysis; format: cell-based
Method in brief: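 After 4 h, compound or DMSO for 20 h. Lysates immunoblotted for MAP3K2-K260me3 (in-house antibody), HA, SMYD3 and MAP3K2 with infrared secondaries. K260me3 signal normalized to HA; three technical replicates, mean ± SEM, nonlinear fit.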

Chain of N-lysine methyltransferase SMYD2 (Homo sapiens) (Q9NRG4 whole entry): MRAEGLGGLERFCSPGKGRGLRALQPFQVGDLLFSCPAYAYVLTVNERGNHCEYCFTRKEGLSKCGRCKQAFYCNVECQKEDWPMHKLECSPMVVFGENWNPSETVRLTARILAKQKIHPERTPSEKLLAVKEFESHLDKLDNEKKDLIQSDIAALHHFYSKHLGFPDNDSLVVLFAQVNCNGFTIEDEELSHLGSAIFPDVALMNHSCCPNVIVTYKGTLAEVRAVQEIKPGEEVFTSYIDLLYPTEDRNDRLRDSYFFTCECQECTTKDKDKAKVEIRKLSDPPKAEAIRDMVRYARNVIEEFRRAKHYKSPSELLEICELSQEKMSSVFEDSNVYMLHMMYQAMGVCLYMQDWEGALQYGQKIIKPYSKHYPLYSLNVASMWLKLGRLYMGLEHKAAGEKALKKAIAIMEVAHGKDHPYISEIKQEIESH

Row | Compound | IC50 [1] [nM] | logD [2] | solubility kinetic [3] [µg/mL] | deltaTm [4] [K] | deltaTm [5] [K] | deltaTm [6] [K] | deltaTm [7] [K] | pKa [8] | inhibition [9]
1 | C[C@H]1CC(=O)Nc2cc(C(=O)NCCC3CC3)ccc2N1C(=O)N(C)C1CCN(CC(F)(F)F)CC1 | 5560 | 2.4 | 345 (≈ 677 µM) | 3.34 | – | – | – | – | –
2 | CCCCCNC(=O)c1ccc2c(c1)NC(=O)CC(C)N2C(=O)C1CCCC1 (configuration not stated) | 27000 | – | – | – | 0 | -0.1 | 0.1 | – | –
3 | CC1CC(=O)Nc2cc(C(=O)NCCC3CCC3)ccc2N1C(=O)c1ccccc1 (racemic) | 1850 | 2.4 | 87.5 (≈ 216 µM) | 4.77 | – | – | – | – | –
4 | C[C@H]1CC(=O)Nc2cc(C(=O)NCCC3CC3)ccc2N1C(=O)N1CCC(F)(F)CC1 | 2330 | 2.1 | 231 (≈ 531 µM) | 5.6 | – | – | – | – | –
5 | CCCCNC(=O)c1ccc2c(c1)NC(=O)CC(C)N2C(=O)c1ccccc1F (configuration not stated) | 12000 | – | – | 2.4 | 0.7 | 0 | 0 | – | –
6 | C[C@@H]1CC(=O)Nc2cc(C(=O)NCCC3CC3)ccc2N1C(=O)N1CC2CC2C1 (some centres not stated) | 2530 | – | – | 5.15 | – | – | – | – | –
7 | CCCCNC(=O)c1ccc2c(c1)NC(=O)CC(C)N2C(=O)c1cccc(F)c1 (configuration not stated) | – | – | – | – | 0 | 0 | 0.2 | – | –
8 | CC1CC(=O)Nc2cc(C(=O)NCCC3CC3)ccc2N1C(=O)c1ccccc1 (racemic) | 1970 | 2.1 | 95.5 (≈ 244 µM) | 3.9 | – | – | – | – | –
9 | C[C@H]1CC(=O)Nc2cc(C(=O)NCCC3CC3)ccc2N1C(=O)N1CCC(N)CC1 | – | 1.4 | 318 (≈ 768 µM) | – | – | – | – | – | –
10 | CCCCCNC(=O)c1ccc2c(c1)NC(=O)CC(C)N2C(=O)c1ccccc1F (configuration not stated) | 24000 | – | – | – | 0.2 | -0.2 | 0.2 | – | –
11 | C[C@H]1CC(=O)Nc2cc(C(=O)N(C)CCC3CC3)ccc2N1C(=O)N1CC2CC2C1 (some centres not stated) | 2640 | – | – | 3.9 | – | – | – | – | –
12 | C[C@@H]1CC(=O)Nc2cc(C(=O)NCCC3CC3)ccc2N1C(=O)N1CCC(N)CC1 | – | 1.4 | 320 (≈ 775 µM) | – | – | – | – | – | –
13 | CCCCNC(=O)c1ccc2c(c1)NC(=O)CC(C)N2C(=O)CCC1CCCC1 (configuration not stated) | 18000 | – | – | – | 0.4 | -0.2 | 0.2 | – | –
14 | CCCNC(=O)c1ccc2c(c1)NC(=O)CC(C)N2C(=O)c1cccs1 (configuration not stated) | 18000 | – | – | – | 0.2 | -0.2 | 0 | – | –
15 | CCCCCNC(=O)c1ccc2c(c1)NC(=O)CC(C)N2C(=O)c1ccc(C)cc1 (configuration not stated) | 22000 | – | – | – | 0.2 | 0.2 | 0.2 | – | –
16 | C[C@@H]1CC(=O)Nc2cc(C(=O)N(C)CCC3CC3)ccc2N1C(=O)N1CC2CC2C1 (some centres not stated) | > 100000 | – | – | – | – | – | – | – | inactive

Results, then the molecule that gave them:

Row | IC50 [1] [nM] | logD [2] | solubility kinetic [3] [µg/mL] | deltaTm [4] [K] | deltaTm [5] [K] | deltaTm [6] [K] | deltaTm [7] [K] | pKa [8] | inhibition [9] | Compound
17 | 396 | 1.3 | 252 (≈ 609 µM) | 6.77 | – | – | – | – | – | C[C@H]1CC(=O)Nc2cc(C(=O)NCCC3CC3)ccc2N1C(=O)NC1CCNCC1
18 | 177 | 1.5 | > 456 | 8.2 | – | – | – | – | – | CCN1CCC(N(C)C(=O)N2c3ccc(C(=O)NCCC4CC4)cc3NC(=O)C[C@@H]2C)CC1
19 | 493 | 1.3 | 257 (≈ 602 µM) | 6.1 | – | – | – | – | – | C[C@H]1CC(=O)Nc2cc(C(=O)NCCC3CC3)ccc2N1C(=O)N(C)C1CCNCC1
20 | 1510 | 2.2 | – | 5.26 | – | – | – | – | – | C[C@H]1CC(=O)Nc2cc(C(=O)NCCC3CC3)ccc2N1C(=O)N1CCN(CC(F)(F)F)CC1
21 | 459 | 1.7 | > 428 | 7.34 | – | – | – | – | – | CCN1CCN(C(=O)N2c3ccc(C(=O)NCCC4CC4)cc3NC(=O)C[C@@H]2C)CC1
22 | 54.2 | 1.4 | > 414 | 8.46 | – | – | – | 8.8 | – | C[C@H]1CC(=O)Nc2cc(C(=O)NCCC3CC3)ccc2N1C(=O)N1CCCNCC1
23 | 1080 | 1.5 | 254 (≈ 573 µM) | 5.63 | – | – | – | – | – | C[C@H]1CC(=O)Nc2cc(C(=O)NCCC3CC3)ccc2N1C(=O)N1CCN(CCO)CC1
24 | 252 | 1.4 | 374 (≈ 936 µM) | 7.42 | – | – | – | – | – | C[C@H]1CC(=O)Nc2cc(C(=O)NCCC3CC3)ccc2N1C(=O)N1CCNCC1
25 | 1030 | 2.2 | 312 (≈ 631 µM) | 5.63 | – | – | – | – | – | C[C@H]1CC(=O)Nc2cc(C(=O)NCCC3CC3)ccc2N1C(=O)N1CCC(NCC(F)(F)F)CC1
26 | 832 | 1.4 | 330 | 5.91 | – | – | – | – | – | C[C@H]1CC(=O)Nc2cc(C(=O)NCCC3CC3)ccc2N1C(=O)N1CC[C@@H](N)C1.Cl
27 | 259 | 1.4 | 294 | 7.56 | – | – | – | – | – | C[C@H]1CC(=O)Nc2cc(C(=O)NCCC3CC3)ccc2N1C(=O)N1CC[C@H](N)C1.Cl
28 | 763 | 2 | 294 (≈ 700 µM) | 6.16 | – | – | – | – | – | C[C@H]1CC(=O)Nc2cc(C(=O)NCCC3CC3)ccc2N1C(=O)N1CCC(F)(F)C1
